Among the data in ChEMBL document CHEMBL1177716, “Kinesin spindle protein (KSP) inhibitors with 2,3-fused indole scaffolds” (J Med Chem, 2010) are IC50, inhibition and Activity values, retold here.

The target in experiment [1] is T1, Kinesin-like protein KIF11 (Homo sapiens, UniProt P52732).
T1 sequence (P52732 whole entry): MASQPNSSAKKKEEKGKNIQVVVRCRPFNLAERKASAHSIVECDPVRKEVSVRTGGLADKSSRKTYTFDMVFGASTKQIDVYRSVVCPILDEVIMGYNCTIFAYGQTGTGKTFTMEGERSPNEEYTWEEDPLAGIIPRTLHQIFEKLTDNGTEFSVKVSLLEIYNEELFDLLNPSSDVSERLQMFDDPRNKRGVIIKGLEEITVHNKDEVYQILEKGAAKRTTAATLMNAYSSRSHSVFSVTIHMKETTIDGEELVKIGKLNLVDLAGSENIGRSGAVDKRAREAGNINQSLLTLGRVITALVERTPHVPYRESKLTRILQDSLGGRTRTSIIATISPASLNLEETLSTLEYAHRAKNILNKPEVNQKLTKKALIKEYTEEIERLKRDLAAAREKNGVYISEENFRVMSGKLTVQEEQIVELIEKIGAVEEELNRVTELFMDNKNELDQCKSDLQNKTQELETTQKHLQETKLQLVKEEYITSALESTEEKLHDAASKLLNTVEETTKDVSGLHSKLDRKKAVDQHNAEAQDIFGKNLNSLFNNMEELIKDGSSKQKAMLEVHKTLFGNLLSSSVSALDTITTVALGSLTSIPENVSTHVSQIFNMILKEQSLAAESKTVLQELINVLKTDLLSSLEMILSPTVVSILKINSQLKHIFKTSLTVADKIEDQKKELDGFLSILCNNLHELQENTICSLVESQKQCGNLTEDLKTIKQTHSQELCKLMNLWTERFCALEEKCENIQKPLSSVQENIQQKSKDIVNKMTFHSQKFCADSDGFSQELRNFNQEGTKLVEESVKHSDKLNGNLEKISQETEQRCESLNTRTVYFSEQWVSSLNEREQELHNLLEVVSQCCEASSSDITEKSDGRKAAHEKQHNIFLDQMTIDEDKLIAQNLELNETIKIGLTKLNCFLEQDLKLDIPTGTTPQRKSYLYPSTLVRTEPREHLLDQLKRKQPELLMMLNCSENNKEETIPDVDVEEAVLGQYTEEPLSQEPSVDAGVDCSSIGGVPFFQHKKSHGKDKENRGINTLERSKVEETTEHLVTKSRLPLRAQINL
Nature of the experiment: Inhibition of human C-terminally His6-tagged microtubule-activated KSP motor domain ATPase activity after 30 mins by luciferase-derived luminescence assay.

Experiment [2] addresses Centromere-associated protein E (Homo sapiens) (UniProt Q02224). Briefly: Inhibition of CENP-E ATPase activity at 20 uM.
The target of experiment [3] is T2, Kinesin-like protein KIF22 (Homo sapiens) (UniProt Q14807).
T2 sequence (whole entry): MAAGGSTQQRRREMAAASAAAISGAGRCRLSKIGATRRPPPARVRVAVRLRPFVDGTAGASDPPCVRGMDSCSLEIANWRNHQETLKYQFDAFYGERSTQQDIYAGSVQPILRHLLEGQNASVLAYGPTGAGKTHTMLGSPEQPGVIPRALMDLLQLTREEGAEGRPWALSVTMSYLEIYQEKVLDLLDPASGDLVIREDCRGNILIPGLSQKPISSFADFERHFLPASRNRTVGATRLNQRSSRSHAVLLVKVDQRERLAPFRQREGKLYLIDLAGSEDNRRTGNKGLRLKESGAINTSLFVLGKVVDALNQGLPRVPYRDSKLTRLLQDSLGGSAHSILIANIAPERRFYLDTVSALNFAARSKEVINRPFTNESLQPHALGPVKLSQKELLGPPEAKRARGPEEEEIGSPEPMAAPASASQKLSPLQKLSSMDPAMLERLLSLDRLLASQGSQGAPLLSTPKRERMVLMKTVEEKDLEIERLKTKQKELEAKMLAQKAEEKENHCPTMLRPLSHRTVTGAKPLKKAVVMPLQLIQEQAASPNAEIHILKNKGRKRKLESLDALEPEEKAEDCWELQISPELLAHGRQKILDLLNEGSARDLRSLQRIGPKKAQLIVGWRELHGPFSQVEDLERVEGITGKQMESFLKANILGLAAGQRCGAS
Briefly: Inhibition of Kid ATPase activity at 20 uM.

Experiment [4] deals with T3, Kinesin-like protein KIF23 (Homo sapiens) (UniProt Q02241).
T3 sequence (whole entry): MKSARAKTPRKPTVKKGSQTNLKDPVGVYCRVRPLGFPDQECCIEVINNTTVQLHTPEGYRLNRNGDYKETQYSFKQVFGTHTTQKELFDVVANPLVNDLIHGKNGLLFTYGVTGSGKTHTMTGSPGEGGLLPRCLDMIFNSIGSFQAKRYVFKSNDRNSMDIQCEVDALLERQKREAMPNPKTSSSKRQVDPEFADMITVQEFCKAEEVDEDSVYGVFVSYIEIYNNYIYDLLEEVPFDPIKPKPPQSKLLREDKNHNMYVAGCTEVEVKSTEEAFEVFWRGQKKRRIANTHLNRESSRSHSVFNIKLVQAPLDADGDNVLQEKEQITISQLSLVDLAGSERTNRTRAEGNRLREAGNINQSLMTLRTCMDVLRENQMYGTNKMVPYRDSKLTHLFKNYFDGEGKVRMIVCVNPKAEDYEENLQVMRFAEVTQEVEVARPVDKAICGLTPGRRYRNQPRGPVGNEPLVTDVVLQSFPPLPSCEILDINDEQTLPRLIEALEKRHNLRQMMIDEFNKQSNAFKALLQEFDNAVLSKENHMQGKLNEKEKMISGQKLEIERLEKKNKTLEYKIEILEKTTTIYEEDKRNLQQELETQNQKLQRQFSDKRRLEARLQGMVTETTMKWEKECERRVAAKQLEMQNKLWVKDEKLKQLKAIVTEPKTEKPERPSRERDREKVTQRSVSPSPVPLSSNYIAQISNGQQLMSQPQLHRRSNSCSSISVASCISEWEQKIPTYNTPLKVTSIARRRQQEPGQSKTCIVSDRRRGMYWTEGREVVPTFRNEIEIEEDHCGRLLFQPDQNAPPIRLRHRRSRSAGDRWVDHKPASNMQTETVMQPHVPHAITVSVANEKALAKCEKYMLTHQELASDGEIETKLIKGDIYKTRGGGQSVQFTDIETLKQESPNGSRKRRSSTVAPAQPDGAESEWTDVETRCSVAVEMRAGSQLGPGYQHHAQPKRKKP
Nature of the experiment: Inhibition of MKLP-1 ATPase activity at 20 uM.

Experiment [5] is filed under the species Sus scrofa. Nature of the experiment: Inhibition of pig brain topoisomerase 1-mediated supercoiled DNA relaxation after 20 mins by agarose gel electrophoresis analysis. The method in brief: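 Supercoiled DNA was incubated with topo I, with or without test compound. Gel lanes included supercoiled DNA alone, DNA plus enzyme without compound, and DNA plus enzyme with camptothecin as the reference inhibitor.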

The species entered for experiment [6] is Sus scrofa. Briefly: Inhibition of pig brain topoisomerase 2-mediated supercoiled DNA relaxation after 20 mins by agarose gel electrophoresis analysis. The method in brief: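 Supercoiled DNA was incubated with topo II, with or without test compound. Gel lanes included supercoiled DNA alone, DNA plus enzyme without compound, and DNA plus enzyme with AMSA as the reference inhibitor.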

In another experiment the test system is Nucleic Acid. Nature of the experiment: Induction of supercoiled DNA relaxation after 20 mins by agarose gel electrophoresis analysis. In kind it is nucleic-acid assay.

SMILES strings stand for the structures. Calls of active or inactive are those of the source. No cut-off for these calls is given here.

Chain of Centromere-associated protein E (Homo sapiens) (Q02224 whole entry): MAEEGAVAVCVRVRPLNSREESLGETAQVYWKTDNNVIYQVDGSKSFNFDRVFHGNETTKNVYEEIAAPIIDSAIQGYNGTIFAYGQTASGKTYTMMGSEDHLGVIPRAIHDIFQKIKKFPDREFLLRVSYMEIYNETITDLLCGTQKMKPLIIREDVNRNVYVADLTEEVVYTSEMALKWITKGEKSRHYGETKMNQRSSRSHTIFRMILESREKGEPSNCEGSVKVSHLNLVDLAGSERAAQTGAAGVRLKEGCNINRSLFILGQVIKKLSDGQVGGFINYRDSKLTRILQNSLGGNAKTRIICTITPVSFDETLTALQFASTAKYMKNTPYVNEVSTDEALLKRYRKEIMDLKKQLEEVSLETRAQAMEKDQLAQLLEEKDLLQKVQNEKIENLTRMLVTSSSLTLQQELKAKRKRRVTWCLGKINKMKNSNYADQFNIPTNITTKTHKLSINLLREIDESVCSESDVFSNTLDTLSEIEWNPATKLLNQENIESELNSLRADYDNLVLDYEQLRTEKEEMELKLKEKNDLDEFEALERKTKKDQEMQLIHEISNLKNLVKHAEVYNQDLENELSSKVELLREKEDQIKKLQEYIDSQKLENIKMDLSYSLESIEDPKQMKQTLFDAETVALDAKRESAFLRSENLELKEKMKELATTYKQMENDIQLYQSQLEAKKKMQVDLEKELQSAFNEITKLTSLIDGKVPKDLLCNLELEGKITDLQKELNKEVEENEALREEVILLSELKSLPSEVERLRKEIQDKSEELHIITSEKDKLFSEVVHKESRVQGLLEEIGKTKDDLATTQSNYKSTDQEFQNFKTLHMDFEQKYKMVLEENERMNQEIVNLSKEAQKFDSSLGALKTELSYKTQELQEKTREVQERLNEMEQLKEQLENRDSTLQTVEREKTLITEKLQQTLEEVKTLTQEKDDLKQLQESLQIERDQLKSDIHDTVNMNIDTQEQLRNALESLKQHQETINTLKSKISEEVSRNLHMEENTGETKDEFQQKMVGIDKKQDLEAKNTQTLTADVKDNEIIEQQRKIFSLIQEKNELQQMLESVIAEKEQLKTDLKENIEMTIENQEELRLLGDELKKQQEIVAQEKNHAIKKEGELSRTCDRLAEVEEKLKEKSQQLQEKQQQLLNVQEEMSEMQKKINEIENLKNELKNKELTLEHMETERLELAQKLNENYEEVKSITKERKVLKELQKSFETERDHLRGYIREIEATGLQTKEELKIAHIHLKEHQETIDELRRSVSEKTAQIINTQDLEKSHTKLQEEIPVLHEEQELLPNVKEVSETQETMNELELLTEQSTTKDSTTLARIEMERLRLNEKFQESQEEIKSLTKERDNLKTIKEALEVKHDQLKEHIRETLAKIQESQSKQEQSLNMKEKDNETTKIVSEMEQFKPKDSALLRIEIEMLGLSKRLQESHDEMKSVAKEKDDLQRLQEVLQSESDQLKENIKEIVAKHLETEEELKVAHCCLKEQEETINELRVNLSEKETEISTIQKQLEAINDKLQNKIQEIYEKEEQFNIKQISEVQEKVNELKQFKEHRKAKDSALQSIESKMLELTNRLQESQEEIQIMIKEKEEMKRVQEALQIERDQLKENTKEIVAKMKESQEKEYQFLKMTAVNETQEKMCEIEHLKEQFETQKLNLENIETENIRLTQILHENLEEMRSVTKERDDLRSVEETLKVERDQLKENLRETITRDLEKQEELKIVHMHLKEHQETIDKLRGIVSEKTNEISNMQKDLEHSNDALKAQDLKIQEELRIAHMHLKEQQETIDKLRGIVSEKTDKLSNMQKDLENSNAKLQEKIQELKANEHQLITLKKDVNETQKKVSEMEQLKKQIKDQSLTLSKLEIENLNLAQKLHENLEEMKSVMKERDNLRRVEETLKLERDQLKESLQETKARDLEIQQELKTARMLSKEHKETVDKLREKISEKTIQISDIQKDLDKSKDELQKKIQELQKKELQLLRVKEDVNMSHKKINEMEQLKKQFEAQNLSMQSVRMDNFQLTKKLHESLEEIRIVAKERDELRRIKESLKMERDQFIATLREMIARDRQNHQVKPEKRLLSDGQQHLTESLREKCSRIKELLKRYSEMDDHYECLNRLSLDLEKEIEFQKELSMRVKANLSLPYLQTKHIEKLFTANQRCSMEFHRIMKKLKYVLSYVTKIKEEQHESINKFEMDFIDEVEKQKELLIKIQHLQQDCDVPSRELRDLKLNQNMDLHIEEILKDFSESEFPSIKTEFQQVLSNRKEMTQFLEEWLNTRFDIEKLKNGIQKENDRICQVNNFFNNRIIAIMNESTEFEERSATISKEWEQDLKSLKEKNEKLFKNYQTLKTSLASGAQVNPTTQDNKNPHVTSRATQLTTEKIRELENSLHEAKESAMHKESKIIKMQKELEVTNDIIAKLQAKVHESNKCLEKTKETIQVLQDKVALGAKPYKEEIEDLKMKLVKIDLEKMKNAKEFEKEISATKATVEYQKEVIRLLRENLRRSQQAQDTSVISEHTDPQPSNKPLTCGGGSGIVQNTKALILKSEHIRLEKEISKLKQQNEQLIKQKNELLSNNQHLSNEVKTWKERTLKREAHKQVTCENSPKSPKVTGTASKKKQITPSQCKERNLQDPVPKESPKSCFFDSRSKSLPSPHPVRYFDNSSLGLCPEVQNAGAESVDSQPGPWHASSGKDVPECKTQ

In general, IC50 refers to the point on the concentration scale where inhibition reaches its midpoint. Regarding `FC(F)(F)c1ccc2[nH]c3ccccc3c2c1`, in experiment [1], the IC50 was determined as 950 nM. Moreover, the inhibition entry (in experiment [2]; in experiment [3]; in experiment [4]; in the experiment filed under Sus scrofa [5]; in the experiment filed under Sus scrofa [6]) was “inactive” in each case. Moreover, the outcome in the experiment with Nucleic Acid was inactive.
Consider `FC(F)(F)c1ccc2c(c1)[nH]c1ccccc12`, for which half-maximal inhibition in experiment [1] (IC50) was put at 260 nM. The inhibition entry (in experiment [2]; in experiment [3]; in experiment [4]; in the experiment filed under Sus scrofa [5]; in the experiment listed under Sus scrofa [6]) was “inactive” throughout. For the same compound, in the experiment with Nucleic Acid, the result was inactive.
Take `CC(C)(C)c1ccc2c(c1)[nH]c1ccccc12`: 300 nM corresponded to half-maximal inhibition in experiment [1] (IC50). Besides, the inhibition entry (in experiment [2]; in experiment [3]; in experiment [4]; in the experiment listed under Sus scrofa [5]; in the experiment filed under Sus scrofa [6]) was “inactive” in each case. In addition, in the experiment with Nucleic Acid, the result was inactive.
